In paper PMC3475257 (The FASEB Journal, 2012):

Tested on: fully infectious HXB2 HIV‐1
Experiment: HXB2 virus infectivity assay
Format: cell-based
Settings: up to 1 μM, TZM‐bl cells
Procedure, shortened: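 TZM-bl reporter cells were seeded at 2×10^4 cells/well in 10% serum DMEM and left to adhere 18-24 h at 37°C. Medium was then swapped for serum-free DMEM containing 40 μg/ml DEAE-dextran. Test compound was added, followed by concentrated HXB2 stock diluted in the same medium. Infection ran 18 h at 37°C, with a luciferase (Steady-Glo) read-out.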

CCCCCCCCCCCCCCC[C@@H](O)[C@@H](N)CO [sphinganine, D‐erythrodihydrosphingosine]
Effect of sphinganine alone on viral infectivity: did not affect viral infectivity
